Many of the other results were omitted from the sample, so hits are more common in it than they were.
Diaphorase act = activates diaphorase or chemically reduces, flagging diaphorase assay artifacts. activation factor at 20 µM. Diaphorase/resazurin coupled assay, resorufin fluorescence, 16 min; hits give high values; 1 = vehicle wells, 0 = NADH-free wells. AID 1229. hit rate 0.005% among 190,000;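 active = diaphorase activity raised at least twofold by the compound at 20 µM; inactive = activation factor below 2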
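Material: purified diaphorase enzyme from Clostridium kluyveri; Also added: 0.114 mM NADH and 0.1 mM resazurin, final amounts; Doses: single compound dose of 20 µM, 1% DMSO final; Times: 16 min enzyme reaction, ambient temperature; Detection: resorufin fluorescence, excitation 544 nm, emission 590 nm; Measure: increased resorufin signal from activators or reducing compounds.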
G6PDH CS = inhibits Leuconostoc G6PDH, flagging false hits in G6PDH-based assays. Purified L. mesenteroides G6PDH, diaphorase/resazurin coupled fluorescence, 45 min. inhibition, % at 5 µM. hit rate 0.12% among 200,000. AID 1020
Redox H2O2 prof = compounds producing H2O2 with reducing agent – biochemical, NIH compound library profiling, artefact control for MLSCN library redox annotation, primary screen; DTT-dependent redox cycling H2O2, phenol red/HRP absorbance; 100% = 100 µM peroxide control, 0% = buffer; activation, % at 10 µM; hit rate 0.03% among 200,000;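 active = activation of at least 50% relative to the plate's high and low controls in the primary single-dose screen; inactive = activation below 50%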;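 also: compound incubated with DTT at 0.8 mM final as the reducing agent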
L major viab = inhibitors of Leishmania major promastigote growth | Leishmania major promastigotes, resazurin fluorescence viability | inhibition, % at 10 µM | hit rate 9% among 200,000 | AID 1063;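 also: promastigotes grown with compound for 44 hours at 28 °C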
PfGluPho inh = PfG6PD (Plasmodium falciparum) enzyme inhibition. PfGluPho enzyme, NADPH resazurin-diaphorase fluorescence. inhibition, % at 20 µM. hit rate 0.78% among 350,000;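 active = inhibition reaching at least a set limit at 20 µM in the primary screen, cut at about 59% in these data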;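 also: 0% = DMSO wells with substrate and 100% = DMSO wells lacking glucose-6-phosphate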
Diaph inh CS = diaphorase inhibition or chemical oxidation counter-screen; inhibition, % at 20 µM; hit rate 0.69% among 190,000; diaphorase resazurin-to-resorufin fluorescence, NADH, 16 min; bacterial (C. kluyveri) enzyme, not human;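 active = primary screen inhibition at 20 µM above a set limit, cut at about 50% in these data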;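 also: plate controls were DMSO with full reaction for no effect and wells lacking NADH for full effect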
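Test system: diaphorase enzyme from Clostridium kluyveri; amount: diaphorase at 0.14 U/mL in enzyme working solution; detection: fluorescence of resorufin formed from resazurin, Ex 544/Em 590 nm; times: reaction incubation of 16 min at room temperature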
* = called active by the depositor; . = not tested or not shown. Rule as the data show it, unless noted: active = inhibition above about 50%; inactive = the rest.

SMILES	Diaphorase act	G6PDH CS	Redox H2O2 prof	L major viab	PfGluPho inh	Diaph inh CS
Cc1ccc(S(=O)(=O)Nc2ccccc2-c2ccccc2NS(=O)(=O)c2ccc(C)cc2)cc1	0.8	13	2	96*	-10	20
O=C(Nc1cccc(S(=O)(=O)N2CCCCC2)c1)c1cc(=O)[nH]c2ccccc12	.	.	.	.	14	.
O=C1CC(c2cc(Br)ccc2F)c2cc3c(cc2N1)CCC3 (centres undefined)	1	-4	3	1	-3	3
Cc1nn(C)c(C)c1S(=O)(=O)N1CCC(CO)(CC2CCCCO2)CC1 (centres undefined)	0.9	7	0	-3	-1	9
CCOC(=O)c1c(NC(=O)CSc2nnc3c(n2)[nH]c2ccccc23)sc2c1CCN(C)C2	.	.	-7	100*	38	.
CCN(CC)S(=O)(=O)c1ccc2c(c1)N(CC(=O)NCCN1CCOCC1)C(=O)CO2	.	.	.	.	-9	.
Cc1c(C(=O)NCc2cccnc2)sc2nc(-c3ccccc3)cn12	.	.	.	.	24	.
O=C(C1CCC(Cn2c(=S)[nH]c3ccccc3c2=O)CC1)N1CCN(c2ccccc2)CC1 (centres undefined)	.	.	2	99*	18	.
O=c1c(Cl)c(Cl)cnn1Cc1nnc(-c2ccc(Cl)cc2)o1	0.9	8	-1	100*	12	10
CCOCCCNC(=O)/C(C#N)=C/c1cc(OC)c(O)c([N+](=O)[O-])c1	1	9	0	0	13	2
CC(/C=N/n1c(-c2ccc(Cl)cc2)n[nH]c1=S)=C\c1ccco1	0.5	-25	1	-8	10	53*
O=C(NC1CCCC1)c1ccc2nc(-c3ccco3)c(-c3ccco3)nc2c1	0.2	19	2	-6	53	80*
Nc1cccn2c(-c3ccc(Cl)c(Cl)c3)cnc12	0.8	-2	0	65*	48	16
O=C(CC(=O)Nc1cc(Cl)ccc1Cl)Nc1cc(Cl)ccc1Cl	.	.	.	.	5	.
Cc1cccc(C)c1OC1(c2ccccc2)OC(=O)c2ccccc21 (centres undefined)	1	9	-4	98*	15	-3
CCn1cc(CNCc2cn(-c3ccccc3C)nc2-c2ccc(OC)c(F)c2)cn1	0.9	12	1	1	18	12
C/C(=N\N=C(/N)SC1CC(=O)N(c2ccc(Br)cc2)C1=O)c1cccs1 (centres undefined)	0.8	3	-4	100*	-43	22
COc1cc(NC(=O)C2CC(=O)N(CCc3ccc(F)cc3)C2)cc(OC)c1OC (centres undefined)	.	.	.	.	9	.
COc1ccc(Cl)cc1N(CC(=O)NCc1ccccn1)S(=O)(=O)c1ccc(C)cc1	.	.	.	.	-5	.
CCOc1ccc(CCNC(=O)c2ccc(CNS(=O)(=O)c3ccccc3)cc2)cc1OCC	0.8	-1	0	53*	10	20
CC(C)[C@@H](C(=O)OCC(=O)Nc1ccc2c(c1)OCO2)N1C(=O)c2ccccc2C1=O	0.9	-2	1	82*	21	9
CCN(CC)CCNC(=O)c1ccc(NC(=O)C2CC(=O)N(c3ccc4c(c3)OCCO4)C2)cc1 (centres undefined)	.	.	.	.	-11	.
CN(C)c1ccc(P(=O)(Nc2cccc(C(F)(F)F)c2)N2CCOCC2)c(NC(=O)c2cccs2)c1 (centres undefined)	0.8	0	0	59*	23	19
CC1Cc2ccccc2N1S(=O)(=O)c1cccc(C(=O)N2CCN(c3ncccn3)CC2)c1 (centres undefined)	1	13	-1	77*	6	1
Cc1ccc(Nc2nc(CSc3nnc(-c4cccnc4)n3-c3ccccc3C)cs2)cc1	1	1	22	97*	-2	4
SMILES	Diaphorase act	G6PDH CS	Redox H2O2 prof	L major viab	PfGluPho inh	Diaph inh CS
O=C(c1cn(-c2ccccc2)nc1-c1ccc(Cl)cc1)N1CCOCC1	0.9	6	0	3	-3	12
O=C(NNS(=O)(=O)c1ccc([N+](=O)[O-])cc1)c1ccc([N+](=O)[O-])cc1	.	.	.	.	-10	.
COc1ccc(OC)c(NC(=O)Cn2nc(C)c3ccccc3c2=O)c1	.	.	.	.	-13	.
COc1ccc(CNC(=O)CN(C(=O)CCC(=O)Nc2ccccn2)c2cccc(C)c2)cc1	.	6	0	50*	-9	.
Cc1ccc(S(=O)(=O)CCC(=O)OCC(=O)c2cc(C)ccc2C)cc1	.	.	.	.	-4	.
COc1cc(/C=N/NC(=O)Cc2cccs2)c([N+](=O)[O-])cc1OC	0.7	16	0	29	0	29
CC(=O)Nc1ccc2c(c1)nc(CCN1CCN(c3ccccn3)CC1)n2C	.	.	.	.	-4	.
CC(=NNC(=S)N1CCCCC1)c1cccc(C)n1	.	.	.	.	34	.
N#C/C(=C\c1ccc(OCC(N)=O)cc1)c1ccccc1	0.9	-2	0	58*	-7	10
Cc1ccccc1N=C(NOCc1ccc(Cl)cc1Cl)c1nonc1N	1	-4	0	13	19	-1
CCN(CC)S(=O)(=O)c1ccc2oc(C(=O)NCCN3CCOCC3)c(C)c2c1	.	.	.	.	12	.
COc1ccc(S(=O)(=O)Cc2ccc(C(=O)N3CCN(C4CCCCC4)CC3)o2)cc1	0.8	8	-1	99*	-7	18
COC(=O)C1=C(C)N(C)C(C)=C(C(=O)OC)C1c1ccccc1C	0.9	2	0	4	-1	11
O=C(Nc1nnc(-c2ccc3c(c2)CCCC3)o1)c1ccccc1	0.9	-14	0	96*	-25	14
COc1ccc(C(=O)N/N=C/c2ccc(OC)c(OS(=O)(=O)c3ccccc3)c2)cc1	1	-1	0	91*	11	2
O=S(=O)(N/N=C\C=C\c1ccccc1)c1ccc(Cl)cc1	0.8	0	2	92*	-22	18
N#Cc1c2ccc(OCC(N)=O)cc2n2ccccc12	0.3	44	0	23	43	70*
O=[N+]([O-])c1ccc(C=Nc2ccc(Cl)c([N+](=O)[O-])c2)s1	1	29	-2	100*	.	4
NC(=S)N/N=C/c1ccc(-c2cc(Cl)c(Cl)cc2Cl)o1	1	13	0	78*	25	-4
CN1C(=O)[C@@H]2[C@H](C1=O)[C@@H]1C(=O)Nc3ccccc3C(=O)N1[C@@H]2c1ccc(Br)cc1	.	.	.	.	-1	.

From PubChem
